This is one part of a sample in which hits are shown more often than they occur.
KDM4C inh: inhibitors of GASC-1 (KDM4C) histone demethylase, primary screen, biochemical, single concentration HTS. Lysine-specific demethylase 4C (Homo sapiens), Q9H3R0. GST-KDM4C 2-372, H3K9me3 peptide, LANCE TR-FRET. inhibition, % at 12.5 µM. actives 0.15% (n = 96,000). AID 720574, 2013;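 active = mean replicate inhibition above about 25%, with at least 55% of replicates also reaching it, limit read from the data, passing the limit was not always enough; inconclusive = only one of those two conditions met; inactive = neither condition met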
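Material: GST-tagged GASC-1 (JMJD2C) catalytic fragment, aa 2-372 / Quantity: enzyme final amount 10 nM / Medium: HEPES buffer, pH 7.5, plus ascorbate / Doses: one test concentration per compound / Incubation: 30 min reaction, 60 min detection, RT / Measured by: LANCE TR-FRET / Read-out: inhibition from TR-FRET ratio decrease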
IDH1 R132H inh: inhibitors of IDH1 R132H reductase, primary screen, biochemical, plate reader, single point | Isocitrate dehydrogenase [NADP] cytoplasmic (Homo sapiens), O75874 | diaphorase/resazurin fluorescence, 60 min | inhibition, % at 10 µM | actives 0.18% (n = 70,000) | AID 624101, 2012; in the data active = inhibition above about 34%; inconclusive = no clear call, values can overlap the other calls; inactive = below about 11%;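 note: 0% = DMSO and 100% = no enzyme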
Target sequence (O75874 whole entry R132H): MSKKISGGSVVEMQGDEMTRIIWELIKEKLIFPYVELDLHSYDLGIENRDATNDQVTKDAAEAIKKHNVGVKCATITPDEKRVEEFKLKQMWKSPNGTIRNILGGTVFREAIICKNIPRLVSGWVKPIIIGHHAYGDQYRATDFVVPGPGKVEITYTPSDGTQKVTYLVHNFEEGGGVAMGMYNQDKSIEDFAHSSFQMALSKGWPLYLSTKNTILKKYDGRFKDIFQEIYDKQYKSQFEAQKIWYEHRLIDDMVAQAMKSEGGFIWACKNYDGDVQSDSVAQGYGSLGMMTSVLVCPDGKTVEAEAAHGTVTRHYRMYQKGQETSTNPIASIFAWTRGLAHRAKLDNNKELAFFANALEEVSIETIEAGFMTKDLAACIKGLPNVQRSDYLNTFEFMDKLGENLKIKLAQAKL
T cruzi growth-1: T. cruzi intracellular proliferation inhibitors, primary screen, cell-based, beta-gal Tulahuen parasites, NIH3T3 host, luminescence; T. cruzi beta-gal in NIH3T3, GalScreen luminescence, 90 h; actives 5.9% (n = 77,000); AID 624255, 2012; inhibition, % at 8.34 µM;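 active = mean inhibition above about 93%, with at least 55% of replicates each passing it, limit read from the data, passing the limit was not always enough; inconclusive = only one of those two conditions holds; inactive = neither condition holds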
T cruzi growth-2: T. cruzi intracellular proliferation inhibitors, confirmation, cell-based, NIH3T3 host, beta-gal parasite, luminescence, cherry-pick; shares compounds with T cruzi growth-1; T. cruzi beta-gal in NIH3T3, GalScreen luminescence, 90 h; inhibition, % at 8.35 µM; actives 72% (n = 5,600); AID 651739, 2012;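 active = mean replicate inhibition above about 95% and at least 55% of replicates individually reaching it, limit read from the data; inconclusive = only one of the two criteria is met; inactive = neither criterion is met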
T cruzi growth-3: inhibitors of intracellular T. cruzi replication, confirmation, NIH3T3 host cells, beta-gal parasites, cherry-pick, set 2; T. cruzi beta-gal in NIH3T3, GalScreen luminescence, 90 h; inhibition, % at 2.09 µM; AID 651740, 2012; actives 21% (n = 5,600); shares compounds with T cruzi growth-1;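 active = mean inhibition above about 95%, with at least 55% of replicates also reaching it, limit read from the data; inconclusive = meets just one of the two conditions; inactive = meets neither condition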;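 note: plate controls were neutral control median for no effect and positive control median for full effect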
NIH3T3 tox: cytotoxicity in mouse NIH/3T3 fibroblasts, confirmation, cytotoxicity control for T. cruzi proliferation inhibitor project, cell-based, cherry-pick, single point; shares compounds with T cruzi growth-1; NIH/3T3 viability, CellTiter-Glo ATP luminescence, 90 h; cytotoxicity (signal decrease), % at 8.35 µM; actives 14% (n = 5,600);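 active = mean signal decrease across replicates above about 35% based on untreated-well scatter, with enough replicates individually passing, limit read from the data; inconclusive = no rule stated though some were filed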;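 note: 0% = median of neutral control wells and 100% = median of positive control wells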
3T3 cytotox 2: NIH/3T3 fibroblast cytotoxicity, confirmation, cytotoxicity control, cell-based, cherry-pick, single point, set 2; actives 56% (n = 5,600); shares compounds with T cruzi growth-1; NIH/3T3 viability, CellTiter-Glo ATP luminescence, 90 h; AID 651744, 2012; inhibition, % at 24.9 µM;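 active = mean loss of cell viability signal at or above a set limit, and enough replicates individually reaching it; inconclusive = meets only the mean limit or only the replicate share; inactive = meets neither condition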;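 note: 0% = median of neutral control wells and 100% = median of positive control wells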
Active calls of the source: *; ? = inconclusive; . = no result given.

SMILES | KDM4C inh | IDH1 R132H inh | T cruzi growth-1 | T cruzi growth-2 | T cruzi growth-3 | NIH3T3 tox | 3T3 cytotox 2
O=C(O)CCCC(=O)Nc1ccc([N+](=O)[O-])cc1 | . | 1 | . | . | . | . | .
O=C(C[C@@H]1C[C@H]2c3cc(NS(=O)(=O)c4ccc(F)cc4)ccc3O[C@H]2[C@@H](CO)O1)NCc1ccc(Oc2ccccc2)cc1 | . | 0 | 115* | ? | 54 | 37* | 67*
C[C@@H]1CN([C@H](C)CO)C(=O)c2cc(C#CC3CCCC3)cnc2O[C@H]1CN(C)C(=O)Nc1ccccc1 | -1 | . | 99* | 104* | 43 | -6 | 2
O=C(c1ccccc1)N1CC[C@@H]2[C@H](CO)Nc3ccc(-c4ccccc4F)cc3[C@@H]21 | -2 | . | 103* | 108* | 88 | 11 | 26*
Cc1cc2nc(-c3ccc(Cl)c(NC(=O)COc4ccccc4)c3)oc2cc1C | . | 0 | . | . | . | . | .
COc1cccc(S(=O)(=O)N(C)C[C@H]2Oc3cc(C#CCN(C)C)ccc3S(=O)(=O)N([C@@H](C)CO)C[C@@H]2C)c1 | 3 | 0 | 108* | 114* | 67 | -2 | 5
Cc1cc(C)nc(SC(C)C(=O)Nc2ccc(Cl)c(Cl)c2)n1 (stereo unspecified) | . | 0 | . | . | . | . | .
O=C(C[C@@H]1CC[C@@H]2[C@H](COC[C@@H](O)CN2C(=O)Nc2cccc(Cl)c2)O1)N1CCCCC1 | -1 | . | 109* | 39 | 21 | -1 | -21
C[C@@H]1CCCCO[C@H](CN(C)S(=O)(=O)c2ccccc2)[C@H](C)CN([C@H](C)CO)C(=O)c2cc(NC(=O)Nc3ccccc3)ccc2O1 | . | 3 | 103* | 113* | 61 | 18 | 34*
COc1ccc(NC(=O)N(C)C[C@@H]2Oc3cc(-c4ccncc4)ccc3S(=O)(=O)N([C@@H](C)CO)C[C@@H]2C)cc1 | -1 | -5 | 48 | . | . | . | .
CCN1[C@H](C(=O)Nc2ccccc2)[C@@H](CO)[C@@H]2Cn3c(ccc(-c4ccncc4)c3=O)[C@@H]21 | 1 | . | 14 | . | . | . | .
COc1cccc(-c2cc(NCc3ccc4c(c3)OCO4)nc(N)n2)c1 | . | 2 | . | . | . | . | .
Cc1ccc(S(=O)(=O)Nc2ccc3c(c2)C(=O)N([C@@H](C)CO)C[C@H](C)[C@H](CN(C)S(=O)(=O)c2ccccc2)OCCCC[C@@H](C)O3)cc1 | -2 | . | 105* | 106* | 94 | 11 | 53*
CCC(=O)N1CCCCN2[C@H](CO)[C@H](c3ccc(-c4cccc(C#N)c4)cc3)[C@@H]2C1 | 0 | . | 92 | . | . | . | .
COc1ccc(NC(=O)CSc2nc3sc(C)c(C)c3c(=O)n2-c2ccccc2)c([N+](=O)[O-])c1 | . | 0 | . | . | . | . | .
O=C(C[C@H]1C[C@@H]2c3cc(NC(=O)Nc4ccc(C(F)(F)F)cc4)ccc3O[C@@H]2[C@@H](CO)O1)NCc1ccc(Cl)cc1 | 0 | 0 | -14 | . | . | . | .
Cc1ccc(-c2ccc3c(c2)O[C@H](CN(C)Cc2ccc(C(=O)O)cc2)[C@@H](C)CN([C@H](C)CO)S3(=O)=O)cc1 | -1 | 1 | 61 | . | . | . | .
N#C[C@@H]1[C@@H](c2ccc(-c3cccc(F)c3)cc2)[C@H](CO)N1c1nc(-c2ccccc2)cs1 | -2 | . | . | . | . | . | .
C[C@H](CO)N1C[C@H](C)[C@H](CN(C)Cc2ccc(Cl)c(Cl)c2)Oc2ccc(N(C)C)cc2CC1=O | -2 | -1 | ? | 71 | 12 | -4 | -1
C[C@@H]1CCCCO[C@H](CN(C)S(=O)(=O)c2ccc(Cl)cc2)[C@H](C)CN([C@H](C)CO)C(=O)c2cc(N(C)C)ccc2O1 | 1 | 0 | 101* | 104* | 24 | 14 | -3
CNC(=S)N1N=C(c2ccccc2)CC1c1cc2ccc(C)cc2nc1Cl (stereo unspecified) | . | -1 | . | . | . | . | .
CC1(C)CC(=O)C2=C(C1)N(CCCN1CCOCC1)C(=O)C2(NC(=O)c1ccccc1)C(F)(F)F (stereo unspecified) | . | 0 | . | . | . | . | .
C[C@@H]1CN([C@H](C)CO)C(=O)c2cc(NS(=O)(=O)c3cccs3)ccc2O[C@@H](C)CCCCO[C@@H]1CN(C)Cc1ccc(Cl)c(Cl)c1 | 1 | 1 | ? | 91 | 111* | 100* | 91*
COc1ccc(NC(=O)Nc2ccc3c(c2)CC(=O)N([C@@H](C)CO)C[C@@H](C)[C@@H](CN(C)CC2CCCCC2)O3)cc1 | -1 | -1 | 50 | . | . | . | .
C[C@@H]1CN([C@@H](C)CO)C(=O)CCCn2cc(nn2)CO[C@@H]1CN(C)C(=O)Nc1cccc(C(F)(F)F)c1 | 1 | -1 | 152* | -26 | 6 | 12 | -3
SMILES | KDM4C inh | IDH1 R132H inh | T cruzi growth-1 | T cruzi growth-2 | T cruzi growth-3 | NIH3T3 tox | 3T3 cytotox 2
C[C@H](CO)N1C[C@H](C)[C@H](CN(C)CC2CC2)Oc2ccc(NS(=O)(=O)c3ccc(Cl)cc3)cc2C1=O | 8 | 3 | -2 | . | . | . | .
CC(C)CC#Cc1ccc2c(c1)O[C@@H](CN(C)C(=O)c1ccccc1)[C@H](C)CN([C@H](C)CO)S2(=O)=O | -2 | 0 | . | . | . | . | .
O=C(NCc1ccc2c(c1)OCO2)[C@@H]1[C@@H](CO)[C@@H]2Cn3c(cccc3=O)[C@H]1N2Cc1cccnc1 | -1 | . | -6 | . | . | . | .
CC(=O)c1ccc(NC(=O)CSc2nnc(-c3ccccc3)n2-c2ccccc2)cc1 | . | 0 | . | . | . | . | .
C[C@@H]1CCCCO[C@@H](CN(C)C(=O)Nc2cccc3ccccc23)[C@@H](C)CN([C@H](C)CO)C(=O)c2cc(NC(=O)Nc3cccc4ccccc34)ccc2O1 | -2 | 2 | -21 | . | . | . | .
C[C@@H]1O[C@@H](O[C@H]2[C@@H]3C=CO[C@@H](O[C@@H]4O[C@H](CO)[C@@H](O)[C@H](O)[C@H]4O)[C@@H]3[C@@]3(CO)O[C@@H]23)[C@H](OC(=O)/C=C/c2ccc(O)cc2)[C@H](O)[C@H]1O | . | 0 | . | . | . | . | .
Cc1cc(C)nc(N2CC(=O)N(CCOc3ccc(Br)cc3)C2=O)n1 | . | -2 | . | . | . | . | .
C[C@H]1CN([C@@H](C)CO)C(=O)c2cc(NC(=O)Nc3cccc4ccccc34)ccc2O[C@H]1CN(C)Cc1ccc2c(c1)OCO2 | -4 | -12 | 100* | 90 | 93 | 28 | 32*
Cc1ccc2c(c1)c1c(n2CC(O)CO)C(=O)CCC1 (stereo unspecified) | . | 2 | . | . | . | . | .
O=S(=O)(c1ccccc1)N1CC[C@H]2[C@H](CO)Nc3ccc(-c4ccccc4F)cc3[C@H]21 | 8 | . | 102* | 101* | 69 | 59* | 67*
Cc1cc(O)c2c(c1)C(=O)C1=C(C2=O)C(O)C(O)C(O)C1O (stereo unspecified) | . | -1 | . | . | . | . | .

Screening results deposited in PubChem BioAssay by Broad Institute.
